Reference: ChEMBL document CHEMBL4428027, “3-Hydroxypyrimidine-2,4-diones as Selective Active Site Inhibitors of HIV Reverse Transcriptase-Associated RNase H: Design, Synthesis, and Biochemical Evaluations” (J Med Chem, 2016)
pIC50: −log10 of the molar value.

How the values were obtained:
[1] = molecular target: T1, Human immunodeficiency virus type 1 reverse transcriptase (Human immunodeficiency virus 1, UniProt Q72547); experiment: Inhibition of polymerase activity of HIV1 reverse transcriptase using poly(rA)-oligo(dT)16 and [3H]-TTP incubated for 20 mins by liquid scintillation spectrometry; conditions: for pIC50: read-out: IC50
How it was run: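 Reaction mix: 10 µM [3H]-TTP, 40 nM poly(rA)-oligo(dT)16, 50 mM Tris-HCl pH 7.4 (37°C), 60 mM KCl, 5 mM MgCl2. Started with 10 nM RT; 20 min at 37°C. Quenched in ice-cold 10% TCA with 20 mM sodium pyrophosphate, then glass-fibre filtered and washed with TCA and ethanol. Label incorporation read by liquid scintillation.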

[2] = molecular target: T1, Human immunodeficiency virus type 1 reverse transcriptase; experiment: Inhibition of RNase H activity of full length recombinant HIV1 reverse transcriptase assessed as reduction in nonspecific internal cleavage using HTS1 substrate; conditions: read-out: IC50
How it was run: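 Recombinant p66/p51 RT heterodimer. Fluorescent RNA/DNA duplex substrate HTS-1 measures internal cleavage. IC50 is the mean of at least three independent experiments.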

[3] = molecular target: T1, Human immunodeficiency virus type 1 reverse transcriptase; experiment: Inhibition of RNase H activity of full length recombinant HIV1 reverse transcriptase assessed as reduction in DNA 3'-end cleavage using HTS2 substrate; conditions: for pIC50: read-out: IC50
How it was run: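 Recombinant p66/p51 RT heterodimer. Fluorescent RNA/DNA duplex substrate HTS-2 reports DNA 3′-end-directed (polymerase-dependent) cleavage. IC50 is the mean of at least three independent experiments.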

[4] = molecular target: T1, Human immunodeficiency virus type 1 reverse transcriptase; experiment: Inhibition of RNase H activity of full length recombinant HIV1 reverse transcriptase assessed as reduction in RNA 5'-end directed cleavage using HTS3 substrate; conditions: for pIC50: read-out: IC50
[5] = molecular target: T1, Human immunodeficiency virus type 1 reverse transcriptase; experiment: Inhibition of re-constituted HIV1 reverse transcriptase RNase H domain fragment; conditions: read-out: IC50
How it was run: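 Secondary check using a catalytically active, isolated HIV RNase H domain fragment (reconstituted) with duplex substrate HTS-1.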

[6] = Toxicity against human HeLa P4/R5 cells; assay type: cell-based

Compound	IC50 [1]	pIC50 [2]	pIC50 [3]	pIC50 [4]	pIC50 [1]	IC50 [3]	pIC50 [5]	CC50 [6]	IC50 [4]
Cn1c(Oc2ccc(-c3ccc(C#N)cc3)cc2)cc(=O)n(O)c1=O	Not Active	5.60	4.96	5.33					
Cn1c(Oc2cccc(-c3ccc(C#N)cc3)c2)cc(=O)n(O)c1=O	Not Active	5.92	5.16	5.41					
Cn1c(Oc2cccc(-c3cccc(C#N)c3)c2)cc(=O)n(O)c1=O	Not Active	6.05	5.17	5.34					
Cn1c(Oc2ccccc2-c2ccc(Cl)cc2)cc(=O)n(O)c1=O		5.48		4.89	4.85	Not Active			
COc1ccc(-c2cccc(Nc3cc(=O)n(O)c(=O)n3C)c2)cc1		6.30	5.59	5.51	5.44		5.96	3 µM	
COc1ccc(-c2cccc(Nc3cc(=O)n(O)c(=O)n3C)c2)c(OC)c1		6.00	5.68	5.38	5.20		5.96	6 µM	
COc1ccccc1-c1ccc(Nc2cc(=O)n(O)c(=O)n2C)cc1	Not Active	5.55	5.03	5.05					
Cn1c(Oc2ccccc2-c2ccc(C(F)(F)F)cc2)cc(=O)n(O)c1=O	Not Active	5.41		4.68		Not Active	5.29	6 µM	
COc1ccc(-c2ccc(Oc3cc(=O)n(O)c(=O)n3C)cc2)cc1	Not Active	5.80	4.96	4.92			5.33	6 µM	
Cn1c(Oc2ccccc2-c2ccccc2O)cc(=O)n(O)c1=O	Not Active	4.96				Not Active			Not Active
O=c1cc(Nc2ccc(-c3ccc(O)cc3)cc2)[nH]c(=O)n1O		6.74	6.35	6.43	6.09				
Cn1c(Nc2ccc(-c3ccc(C#N)cc3)cc2)cc(=O)n(O)c1=O		5.96	5.59	5.43	5.48		6.00	12 µM	
COc1ccccc1-c1ccccc1Oc1cc(=O)n(O)c(=O)n1C	Not Active	5.09				Not Active	4.89	8 µM	Not Active
Cn1c(Oc2cccc(-c3ccccc3)c2)cc(=O)n(O)c1=O	Not Active	6.00		4.82		Not Active	5.41	3 µM	
Cn1c(Nc2cccc(-c3ccc(C#N)cc3)c2)cc(=O)n(O)c1=O		6.15	5.64	5.47	5.30		6.00	10 µM	
COc1ccc(-c2cccc(Oc3cc(=O)n(O)c(=O)n3C)c2)cc1	Not Active	6.40	5.40	5.33			5.74	2.5 µM	
COc1cc(OC)cc(-c2ccc(Nc3cc(=O)n(O)c(=O)n3C)cc2)c1		5.80	5.14	5.04	5.19		5.74	15 µM	
O=c1cc(Nc2ccc(-c3cccc(O)c3)cc2)[nH]c(=O)n1O		6.66	6.37	6.40	6.10				
COc1ccccc1-c1ccc(Oc2cc(=O)n(O)c(=O)n2C)cc1	Not Active	5.55		4.66		Not Active	5.21	5 µM	
COc1cccc(-c2ccc(Nc3cc(=O)n(O)c(=O)n3C)cc2)c1	Not Active	6.10	5.46	5.29			5.77	6 µM	
Cn1c(Nc2ccc(-c3ccc(C(F)(F)F)cc3)cc2)cc(=O)n(O)c1=O	Not Active	5.44	5.05	5.18			5.66	10 µM	
COc1cccc(-c2ccccc2Oc2cc(=O)n(O)c(=O)n2C)c1	Not Active	5.24				Not Active	4.92	6 µM	Not Active
Cn1c(Oc2ccc(-c3ccccc3)cc2)cc(=O)n(O)c1=O	Not Active	5.72	5.28	5.22			5.68	5 µM	
